From ChEMBL document CHEMBL1121898, “Potential antiestrogens. Synthesis and evaluation of mammary tumor inhibiting activity of 1,2-dialkyl-1,2-bis(3'-hydroxyphenyl)ethanes” (1981)
Calls of active or inactive are those of the source. The calls are words filed in the database; no cut-off is given here.

Assays:
[1] = species on record: Mus musculus; assay: Vaginal cornification test in mice at 0 ug; predominant cellular component leucocytes (diestrus); format: functional, organism-based
Method in brief: (§1)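 Female NMRI mice (~15 g) were ovariectomized; castration was confirmed at 10 days by leucocyte smears. Mice were primed with estradiol 3-benzoate 0.2 μg, and only responders showing estrus were kept. Groups of three received sc test compound in 0.1 mL olive oil daily for 3 days. Saline vaginal smears were taken 6, 24, 30, 48 and 54 h after the last dose and scored by Allen-Doisy.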

[2] = species on record: Mus musculus; assay: Vaginal cornification test in mice at 2.7 ug; predominant cellular component leucocytes (diestrus); format: functional, organism-based
[3] = species on record: Mus musculus; assay: Predominant components of vaginal smear at a compound concentration of 240 ug was determined using vaginal cornification test; leucocytes (</= 50%), nucleated and cornified, nucleated cellscharacteristic of antiestrogens; format: functional, organism-based
[4] = species on record: Mus musculus; assay: Vaginal cornification test in mice at 27 ug; predominant cellular component leucocytes (diestrus); format: functional, organism-based
[5] = species on record: Mus musculus; assay: Vaginal cornification test in mice at 5 ug; predominant cellular component leucocytes (diestrus); format: functional, organism-based; method in brief: as §1
[6] = species on record: Mus musculus; assay: Predominant components of vaginal smear at a compound concentration of 80 ug was determined using vaginal cornification test; leucocytes (</= 50%), nucleated and cornified, nucleated cellscharacteristic of antiestrogens; format: functional, organism-based
[7] = target: T1, Estrogen receptor (Mus musculus) (UniProt O08537+P19785); assay: Antiestrogenic activity in uterotrophic test in mice at 0 ug; format: functional
T1 sequence (O08537 whole entry, looked up): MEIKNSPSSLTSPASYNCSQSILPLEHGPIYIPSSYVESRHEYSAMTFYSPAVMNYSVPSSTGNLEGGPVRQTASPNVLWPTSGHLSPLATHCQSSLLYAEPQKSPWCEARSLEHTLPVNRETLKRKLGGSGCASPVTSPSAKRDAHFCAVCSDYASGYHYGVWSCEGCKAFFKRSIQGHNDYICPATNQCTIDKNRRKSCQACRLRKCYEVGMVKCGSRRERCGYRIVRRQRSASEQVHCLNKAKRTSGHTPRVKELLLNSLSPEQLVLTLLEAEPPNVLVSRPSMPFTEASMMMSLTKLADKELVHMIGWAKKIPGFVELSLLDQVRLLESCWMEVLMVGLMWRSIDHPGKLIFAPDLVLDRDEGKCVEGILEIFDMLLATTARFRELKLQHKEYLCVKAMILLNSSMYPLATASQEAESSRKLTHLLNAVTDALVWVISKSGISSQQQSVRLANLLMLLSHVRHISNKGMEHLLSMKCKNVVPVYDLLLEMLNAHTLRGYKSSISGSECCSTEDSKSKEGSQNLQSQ
T1 sequence (P19785 whole entry, looked up): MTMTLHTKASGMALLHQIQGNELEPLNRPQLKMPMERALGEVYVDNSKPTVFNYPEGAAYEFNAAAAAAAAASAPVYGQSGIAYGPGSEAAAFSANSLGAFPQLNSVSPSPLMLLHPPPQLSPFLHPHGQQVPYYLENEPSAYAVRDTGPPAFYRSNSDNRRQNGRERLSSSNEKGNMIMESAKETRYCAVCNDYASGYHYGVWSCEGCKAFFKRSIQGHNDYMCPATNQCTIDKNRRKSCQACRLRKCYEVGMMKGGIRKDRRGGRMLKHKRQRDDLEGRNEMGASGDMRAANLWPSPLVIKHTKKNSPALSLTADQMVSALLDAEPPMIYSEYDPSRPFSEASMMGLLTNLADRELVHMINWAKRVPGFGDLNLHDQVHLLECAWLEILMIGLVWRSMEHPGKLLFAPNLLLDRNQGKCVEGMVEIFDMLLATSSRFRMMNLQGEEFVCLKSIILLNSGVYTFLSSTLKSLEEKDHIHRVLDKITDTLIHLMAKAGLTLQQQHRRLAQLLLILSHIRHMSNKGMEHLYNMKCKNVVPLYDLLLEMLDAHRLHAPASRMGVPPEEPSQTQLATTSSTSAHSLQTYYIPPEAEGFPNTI
Method in brief: (§2)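 Immature female NMRI mice, 20 days old (14.5 ± 1.2 g), randomly grouped 10 per group. Each received a daily sc injection for 3 days of 0.1 mL olive oil solution containing test compound, together with estrone to stimulate uterine growth. Uteri were removed 24 h after the last injection and weighed. Results are reported as % inhibition of the estrone-stimulated uterine weight gain, mean ± SD.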

[8] = target: T1, Estrogen receptor (Mus musculus); assay: Antiestrogenic activity in uterotrophic test in mice at 2.7 ug; format: functional; method in brief: as §2
[9] = target: T1, Estrogen receptor (Mus musculus); assay: Antiestrogenic activity in uterotrophic test in mice at 240 ug; format: functional; method in brief: as §2
[10] = target: T1, Estrogen receptor (Mus musculus); assay: Antiestrogenic activity in uterotrophic test in mice at 27 ug; format: functional; method in brief: as §2
[11] = target: T1, Estrogen receptor (Mus musculus); assay: Antiestrogenic activity in uterotrophic test in mice at 80 ug; format: functional; method in brief: as §2
[12] = target: T1, Estrogen receptor (Mus musculus); assay: Antiestrogenic activity in uterotrophic test in mice at 5 ug; format: functional; method in brief: as §2
[13] = target: T1, Estrogen receptor (Mus musculus); assay: Estrogenic activity in uterotrophic test in mice at 0 ug; format: functional
Method in brief: (§3)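 Uterine growth stimulation in immature female NMRI mice, 20 days old (14.5 ± 1.2 g), 10 per group. Test compound in 0.1 mL olive oil was given sc daily for 3 days. Uteri were excised 24 h after the final injection and weighed. Effect is reported as mean ± SD.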

[14] = target: T1, Estrogen receptor (Mus musculus); assay: Estrogenic activity in uterotrophic test in mice at 180 ug; format: functional; method in brief: as §3
[15] = target: T1, Estrogen receptor (Mus musculus); assay: Estrogenic activity in uterotrophic test in mice at 2 ug; format: functional; method in brief: as §3
[16] = target: T1, Estrogen receptor (Mus musculus); assay: Estrogenic activity in uterotrophic test in mice at 20 ug; format: functional; method in brief: as §3
[17] = target: T1, Estrogen receptor (Mus musculus); assay: Estrogenic activity in uterotrophic test in mice at 533 ug; format: functional
Method in brief: (§4)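 Immature (20-day-old) female NMRI mice, 14.5 ± 1.2 g, randomized into groups of 10. Given the test compound sc daily for 3 days in 0.1 mL olive oil. Uteri removed 24 h after the last injection; uterine weight taken as the read-out, means ± SD. Dose in μg.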

[18] = target: T1, Estrogen receptor (Mus musculus); assay: Estrogenic activity in uterotrophic test in mice at 60 ug; format: functional; method in brief: as §4
[19] = target: T1, Estrogen receptor (Mus musculus); assay: Inhibitory activity in mouse uterine weight test at 2.7 ug; format: functional
Method in brief: (§5)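 Antiuterotrophic (Dorfman) assay in immature 20-day-old female NMRI mice, groups of 10. Uterine growth was stimulated with estrone (0.1 μg) and the test compound was given alongside it, sc daily for 3 days in 0.1 mL olive oil. Uteri were taken 24 h after the last dose. Uterine weight is reported as means ± SD and inhibition as % of the estrone-stimulated response.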

[20] = target: T1, Estrogen receptor (Mus musculus); assay: Inhibitory activity in mouse uterine weight test at 240 ug; format: functional; method in brief: as §5
[21] = target: T1, Estrogen receptor (Mus musculus); assay: Inhibitory activity in mouse uterine weight test at 27 ug; format: functional; method in brief: as §5
[22] = target: T1, Estrogen receptor (Mus musculus); assay: Inhibitory activity in mouse uterine weight test at 5 ug; format: functional; method in brief: as §5
[23] = target: T1, Estrogen receptor (Mus musculus); assay: Inhibitory activity in mouse uterine weight test at 80 ug; format: functional
Method in brief: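 Immature female NMRI mice, 20 days old (14.5 ± 1.2 g), in random groups of 10. They received sc injections daily for 3 days of 0.1 mL olive oil containing test compound, with estrone 0.1 μg given to stimulate uterine growth. Uteri were removed 24 h after the last injection and weighed (mean ± SD). Result is percent inhibition of the estrone-stimulated uterine weight gain.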

[24] = system: Estrogen receptor (Bos taurus); assay: Displacement of [3H]estradiol from calf estrogen receptor

## CC(C)CC(c1cccc(O)c1)C(CC(C)C)c1cccc(O)c1 (centres undefined)
[1]
  Activity: inactive
[2]
  Activity: inactive
[3]
  Activity: Weak activity
[4]
  Activity: inactive
[5]
  Activity: inactive
[6]
  Activity: Weak activity
[7]
  Effect: 11.4
[8]
  Effect: 38.1
[9]
  Effect: 31.7
[10]
  Effect: 33.2
[11]
  Effect: 31.5
[12]
  Effect: 34.1
[13]
  Effect: 10
[14]
  Effect: 32.6
[15]
  Effect: 11.8
[16]
  Effect: 14.5
[17]
  Effect: 31.3
[18]
  Effect: 19
[19]
  inhibition: 4%
[20]
  inhibition: 27%
[21]
  inhibition: 22%
[22]
  inhibition: 18%
[23]
  inhibition: 28%
[24]
  Ka: 110000 M⁻¹
